Reference: PubChem BioAssay AID602194 (The Scripps Research Institute Molecular Screening Center, 2012)
Screen size: about 2,400 compounds; about 140 (5.8%) were called active. Only a sample is shown. Values without a mark were called inactive.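 The calls were made as follows: active = mean activation across replicates exceeds the hit threshold derived in the earlier primary screen (cut at about 18% in these data); inactive = the rest.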

Each molecule was assayed against Mu-type opioid receptor (Homo sapiens) + Delta-type opioid receptor (Homo sapiens) (UniProt P35372+P41143) (assay: OPRM1-OPRD1 heterodimer beta-arrestin recruitment activators – cell-based, luminescence, counter-screen for MC4R biased agonist project (AID 602194)). Settings: U2OS PathHunter beta-arrestin, beta-gal luminescence; at 9.2 µM; stronger effect = higher value; percent of deltorphin B response, DMSO zero.
Chain of Mu-type opioid receptor (Homo sapiens) + Delta-type opioid receptor (Homo sapiens) (P35372 whole entry, looked up): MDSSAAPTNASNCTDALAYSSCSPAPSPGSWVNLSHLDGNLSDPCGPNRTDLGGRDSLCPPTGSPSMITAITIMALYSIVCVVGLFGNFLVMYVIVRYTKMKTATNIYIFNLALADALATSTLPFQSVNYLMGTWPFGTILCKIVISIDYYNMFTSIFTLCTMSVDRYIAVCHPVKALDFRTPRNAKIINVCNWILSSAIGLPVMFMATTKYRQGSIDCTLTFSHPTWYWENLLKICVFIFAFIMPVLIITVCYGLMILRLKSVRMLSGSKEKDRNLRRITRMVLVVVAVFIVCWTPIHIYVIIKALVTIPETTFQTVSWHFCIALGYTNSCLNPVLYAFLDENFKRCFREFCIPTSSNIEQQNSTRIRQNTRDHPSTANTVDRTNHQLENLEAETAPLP
Chain of Mu-type opioid receptor (Homo sapiens) + Delta-type opioid receptor (Homo sapiens) (P41143 whole entry, looked up): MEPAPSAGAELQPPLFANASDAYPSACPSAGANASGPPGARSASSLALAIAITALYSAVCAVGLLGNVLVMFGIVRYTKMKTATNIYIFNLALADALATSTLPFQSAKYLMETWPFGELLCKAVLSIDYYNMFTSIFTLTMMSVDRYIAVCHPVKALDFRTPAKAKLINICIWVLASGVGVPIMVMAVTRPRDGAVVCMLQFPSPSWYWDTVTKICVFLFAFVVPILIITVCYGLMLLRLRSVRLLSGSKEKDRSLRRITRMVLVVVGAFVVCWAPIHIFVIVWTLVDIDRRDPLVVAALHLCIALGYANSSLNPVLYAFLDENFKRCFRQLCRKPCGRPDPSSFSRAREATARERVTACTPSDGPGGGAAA
Procedure, shortened: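 Repeats: triplicate; Test system: U2OS Mu-Delta cell line; Benchmarks: Deltorphin B 0.9 µM final as 100%, DMSO only as 0%; Measured by: beta-gal complementation luminescence; Schedule: 3 h compound exposure at 37 °C, 1 h room-temperature readout; Dosing: single dose, 9.2 µM final nominal compound concentration.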
With `COc1cccc(-c2cnc3c(NC(C)=O)cc(-c4cc(F)ccc4OC)cn23)c1` the activation was 3.13%.
For `Clc1ccc(Nc2ncnc3c2nnn3Cc2ccccc2)cc1`, the activation was 5.74%.
`COc1c(Cl)cc(C(=O)Nc2ccc(Cl)cn2)cc1Cl` was tested, and the activation was 7.15%.
`COc1ccc2sc(-c3ccc(S(C)(=O)=O)cc3)c(C#Cc3cncn3C)c2c1` was tested, and the activation was 9.34%.
Work on `CCCCN1CC(C)(C)[C@H](CC(=O)Nc2ccc(Br)cc2)C1=O` yielded an activation of 4.9%.
`O=C1N/C(=C/c2cccn2-c2ccccc2)C(=O)N1c1cccc(Cl)c1` showed an activation of 6.05%.
Molecule `Cc1cc(/C=C(/C#N)C(=O)Nc2ccc(Cl)cc2)c(C)n1-c1cccnc1` has an activation of 4.36%.
`COc1ccc(Cc2nnc(NC(=O)c3ccc(OC)cc3OC)s2)cc1` was tested, and the activation was 4.47%.
Work on `CN(C)CCCN(C(=O)c1ccc(S(=O)(=O)N2CCCCCC2)cc1)c1nc2ccc(Br)cc2s1` yielded an activation of 16.5%.
Molecule `Cc1ccc(-c2csc(NC(=O)Cn3[nH]c(=O)c4ccccc4c3=O)n2)cc1` has an activation of 6.76%.
Work on `O=C(CCCCCn1c(=S)[nH]c2cc3c(cc2c1=O)OCO3)N1CCN(c2ccc(F)cc2)CC1` yielded an activation of 3.68%.
Molecule `CCN(CC)S(=O)(=O)c1ccc(C)c(NC(=O)COc2ccc(Br)cc2Cl)c1` has an activation of 6.67%.
`COc1cccc2sc(N(CCCN(C)C)C(=O)C(c3ccccc3)c3ccccc3)nc12` showed an activation of 9.67%.
`CC(=O)Nc1cc(-c2ccccc2N(C)C)cn2c(-c3ccc(F)c(Cl)c3)cnc12` was tested, and the activation was 4.79%.
`COCCNc1nc(Nc2ccccc2Cl)c2sc(-c3ccccc3)cc2n1` was tested, and the activation was 5.13%.
With `O=C(NCCc1c[nH]c2ccc(Cl)cc12)c1ccc([N+](=O)[O-])cc1` the activation was 15.2%.
`COc1ccc2nc(NC(=O)c3ccc(Br)s3)sc2c1` showed an activation of 8.88%.
`Cc1ccc(Sc2ccc(NC(=O)c3ccc(F)cc3)cc2C#N)cc1` gave an activation of 4.2%.
Work on `CN(C)CCNC(=O)c1cccc(-c2cnc3c(NC=O)cc(-c4cccc(C(F)(F)F)c4)cn23)c1` yielded an activation of 7.61%.
In the case of `CCN1CCN(CCNC(=O)c2ccc(/C=C3/Sc4ccccc4N(Cc4cccc(C)c4)C3=O)cc2)CC1`, the activation is reported as 4.15%.
For `Cc1ccc(NC(=O)Nc2ccccc2)c(Br)c1`, the activation was 7.33%.
`COc1ccc(Cl)cc1-n1c(C)cc(C(=O)OCC(=O)N2CC(=O)Nc3ccccc32)c1C` gave an activation of 3.77%.
`Cc1ccc(Nc2nnc(SCC(=O)c3cc4ccccc4o3)s2)cc1C` showed an activation of 4.48%.
Molecule `Cc1cc(OCc2cc(C(=O)NCc3cc(C(C)C)no3)no2)cc(C)c1Cl` has an activation of 3.52%.
Work on `CCOC(=O)c1c(-c2ccccc2)oc2cc(Br)c(O)c(C=O)c12` yielded an activation of 3.34%.
Molecule `COc1ccc(C(=O)c2oc3ccc(Br)cc3c2NC(C)=O)cc1` has an activation of 1.7%.
`N#CCC(=O)N/N=C/c1cn(Cc2ccc3ccccc3c2)c2ccccc12` was tested, and the activation was 25.5% (active).
In the case of `CCOC(=O)c1[nH]c2c(c1-c1ccccc1)C(=O)CC(c1ccc(Cl)cc1)C2` (stereo not given), the activation is reported as 6.76%.
`Cc1ccccc1NC(=O)c1ccc(COc2ccc3c(C)cc(=O)oc3c2)cc1` gave an activation of 12.7%.
`O=C(/C=C/c1c(Cl)cccc1Cl)NCc1ccccc1` showed an activation of 5.53%.
Work on `COc1ccc(S(=O)(=O)N2CCC(C(=O)OCC(=O)c3ccccc3)CC2)cc1[N+](=O)[O-]` yielded an activation of 4.26%.
`Cc1ccsc1/C=N/Nc1ccc(Cl)nn1` showed an activation of 5.93%.
For `NC(N)=Nc1nc(-c2ccccc2)c2cc(Cl)ccc2n1`, the activation was 5.11%.
`COc1ccc(S(=O)(=O)N/N=C\c2ccc(OC)c(COc3ccc(C)cc3[N+](=O)[O-])c2)cc1` showed an activation of 3.27%.
Work on `COc1cc(NC(=O)c2cncc(-c3ccc(C#N)cc3)c2)cc(C(=O)Nc2cccc(C(F)(F)F)c2)c1` yielded an activation of 5.39%.
For `Cc1ccc2nc(-c3ccncc3)cc(C(=O)Nc3ccc(OC(F)F)cc3)c2c1`, the activation was 8.13%.
`Clc1ccccc1Nc1nc(NCc2cccs2)nc2ccsc12` was tested, and the activation was 5.36%.
Work on `S=C(NCCCc1cnc[nH]1)NCCCN(Cc1ccc(Cl)c(Cl)c1)c1ccc(Br)cn1` yielded an activation of 5.39%.
For `COC(=O)c1sccc1NC(=O)c1cc(OC)c(OC)c(OC)c1`, the activation was 2.04%.
For `COCCN(CCOC)S(=O)(=O)c1ccc(C(=O)Nc2nc3c(s2)CCc2ccccc2-3)cc1`, the activation was 6.22%.
`Cc1ccc(Nc2nnc(SCc3ccccc3)s2)cc1` gave an activation of 8.17%.
`COc1cccc(CNCCc2c[nH]c3ccccc23)c1OCc1ccccc1F` was tested, and the activation was 39.6% (active).
Work on `CSc1ccc(/C=N\NC(=O)COc2ccc(Cl)cc2Br)cc1` yielded an activation of 5.52%.
For `COc1ccc(CC(N)c2csc(NC(=O)NC(c3ccccc3)c3ccccc3)n2)cc1` (stereo not given), the activation was 27.4% (active).
With `COc1ccc(OCC(=O)Nc2ccc(N3CCC(C)CC3)cc2)cc1` the activation was 2.59%.
`CCCCNc1c(-c2cccc(Sc3ccc(OC)cc3)c2)nc2ccccn12` was tested, and the activation was 6.07%.
In the case of `COc1ccccc1NC(=O)Nc1nnc(Cc2ccc(F)cc2)s1`, the activation is reported as 10.7%.
In the case of `COc1ccc(Cn2c(C)c(C)c(C#N)c2NC(=O)Nc2ccc(F)cc2)cc1`, the activation is reported as 7.17%.
Work on `Cc1csc(NC(=O)c2ccc(-c3ccc(Cl)cc3Cl)o2)n1` yielded an activation of 5.41%.
`O=C(COC(=O)c1cccc(Br)c1)Nc1cccc2c1C(=O)c1ccccc1C2=O` was tested, and the activation was 6.2%.
With `O=C(Cn1cnc2c(nnn2-c2ccccc2)c1=O)N1CCC(Cc2ccccc2)CC1` the activation was 3.51%.
With `O=C(Nc1ccc2oc(-c3ccc4ccccc4c3)nc2c1)c1cccs1` the activation was 5.63%.
With `CCOc1ccc(/C=C/C(=O)OCC(=O)c2ccccc2OC)cc1OC` the activation was 3.55%.
For `O=C(OCc1cn(-c2ccc(Cl)c(Cl)c2)nn1)c1ccccc1Cl`, the activation was 3.56%.
Work on `COC(=O)c1nc2n(n1)C(c1ccc([N+](=O)[O-])cc1)C(C(=O)Nc1ccc(Cl)cc1)=C(C)N2` (stereo not given) yielded an activation of 3.4%.
Work on `CCCOc1ccc(C(=O)C(CCC(CNCC)C(=O)c2ccc(OCCC)cc2)CNCC)cc1` (stereo not given) yielded an activation of 17.3%.
For `Cc1cccc(C)c1OC(=O)CSc1nnc(-c2ccccc2)o1`, the activation was 3.88%.
Molecule `CN(C)C(=O)c1cccc(-c2cnc3c(NC=O)cc(-c4ccc(F)cc4)cn23)c1` has an activation of 1.45%.
`O=C(CCCCCN1C(=O)c2cccc3cccc(c23)C1=O)NCc1ccco1` was tested, and the activation was 9.12%.
In the case of `CC(=O)Nc1cc(-c2ccccc2F)cn2c(-c3cccc(C(F)(F)F)c3)cnc12`, the activation is reported as 2.54%.
`CC(=O)c1sc(NC(=O)CCCOc2ccccc2C)nc1C` gave an activation of 7.21%.
In the case of `O=C(c1cc(-c2cccc(O)c2)on1)N1CCc2ccccc2C1`, the activation is reported as 11.4%.
Work on `Cc1ccc(CCC(=O)Nc2ncc(Cc3cc(Cl)ccc3Cl)s2)o1` yielded an activation of 10.6%.
Molecule `Cc1ccc([C@H]2C[C@H](O)[C@@H](n3cc(COC(=O)c4ccccc4)nn3)CN2C(=O)C2CCCCC2)cc1` has an activation of 5.71%.
In the case of `Cc1cc(C)cc(C(=O)OCC(=O)NCCNC(=O)COC(=O)c2cc(C)cc(C)c2)c1`, the activation is reported as 3.35%.
`CCN1CCC2(CC1)N=C(c1ccc(F)cc1)C(=S)N2C(=O)c1ccc(C)cc1` was tested, and the activation was 52% (active).
With `CCN(CC)c1ccc(C(=O)N/N=C/c2ccc(N3CCOCC3)cc2)cc1` the activation was 13.2%.
Molecule `Cc1ccc(-n2nc(C)c(/C=N/NC(=O)c3cccs3)c2Cl)cc1` has an activation of 7.37%.
`COc1ccc(-c2cc(NC=O)c3ncc(-c4ccccc4)n3c2)cc1OC` was tested, and the activation was 3.12%.
Molecule `CCN(CC)C(=O)Oc1ccc(Br)cc1C(=O)Nc1ccc(F)c(Cl)c1` has an activation of 3.45%.
`Cn1c(=S)sc2ccc3ccccc3c21` showed an activation of 6.66%.
For `O=C(CSc1ccccc1)Nc1nnc(/C=C/c2ccccc2)s1`, the activation was 6.5%.
Molecule `COc1ccc(Nc2oc(-c3ccccc3Cl)nc2C#N)cc1` has an activation of 6.69%.
`O=C(CCCN1C(=O)/C(=C/c2cccs2)SC1=S)Nc1ccc(O)cc1` was tested, and the activation was 1.75%.
`CCOC(=O)c1nn(-c2ccccc2F)c2nc(Nc3ccccc3)cc(=O)n12` gave an activation of 17.8%.
`COc1ccc(C(N)c2csc(NC(=O)Nc3cccc(C(F)(F)F)c3)n2)cc1` (stereo not given) showed an activation of 13.5%.
In the case of `COc1ccc(/C=N/NC(=O)Nc2ccc3nsnc3c2)c(OC)c1`, the activation is reported as 3.63%.
`Cc1ccc(S(=O)(=O)NCCC(=O)Nc2ccc(C)c(Cl)c2)cc1C` gave an activation of 10.4%.
`Fc1ccccc1/C=N/Nc1cc(N2CCCCC2)ncn1` gave an activation of 7.52%.
`CSc1nc2sc3c(c2c(=O)[nH]1)CCc1ccccc1-3` was tested, and the activation was 7.74%.
`C=CCn1c(SCC(=O)c2ccc(Br)cc2)nnc1C(C)NC(=O)Cc1ccc(OC)cc1` (stereo not given) showed an activation of 7.14%.
For `CC(=O)c1cccc(-c2cnc3c(NC=O)cc(-c4ccc(N(C)C)cc4)cn23)c1`, the activation was 2.52%.
With `Oc1ccccc1N1CCN(c2ncnc3sc(-c4ccccc4)cc23)CC1` the activation was 3.28%.
`O=C(Nc1nc(-c2ccc(-c3ccccc3)cc2)cs1)c1cnccn1` gave an activation of 2.08%.
For `CC(=O)Nc1ccc(-c2csc(NC(=O)Nc3ccccc3)n2)cc1`, the activation was 4.45%.
Molecule `Cc1ccc(-n2nc3cc(Cl)c(NC(=O)c4ccco4)cc3n2)cc1` has an activation of 0.83%.
`CC(C)Oc1c(Br)cc(Br)cc1/C=N/NC(N)=S` was tested, and the activation was 9.18%.
For `COc1cccc(NC(=S)NC(=O)c2c(Cl)c(C)nn2C)c1`, the activation was 3.17%.
Work on `COc1ccc(C(=O)n2nc(-c3ccc(C)cc3)nc2N)cc1OC` yielded an activation of 4.64%.
`N#CC(=C1SC=CS1)c1nc(-c2ccccc2)cs1` was tested, and the activation was 3.11%.
